Data set [1] concerns HL-60. Kind of data set: Induction of SAPK/JNK phosphorylation in human HL-60 cells at 5 to 20 uM after 24 hrs by Western blot analysis. On the technique in general: In western blotting, separated proteins are transferred to a membrane and probed.
Data set [2] relates to HL-60. As to the kind of experiment: Induction of apoptosis in human HL60 cells assessed as activation of caspase 8 at >10 uM after 24 hrs by Western blot analysis. Format: functional, cell-based.
Data set [3] concerns HL-60. As to the kind of experiment: Induction of apoptosis in human HL60 cells assessed as cleavage of PARP at >10 uM after 24 hrs by Western blot analysis. Format: functional, cell-based.
Data set [4] is described as follows: Stability of the compound in phosphate buffer assessed as first-order initial rate constant for hydrolysis at pH 7.4 at 25 degC by HPLC trapping method. Format: physicochemical.
In data set [5] the target is T1, Glutathione S-transferase P (Homo sapiens, UniProt P09211). As to the kind of experiment: Drug metabolism in phosphate buffer assessed as formation of GSTP1 (unknown origin)-mediated (Z)-1-(5-((R)-2-((S)-4-amino-4-carboxybutanamido)-3-(carboxymethylamino)-3-oxopropylthio)-2-cyano-4-nitrophenoxy)-3,3-dimethyltriaz-1-ene 2-oxide at 1 uM at pH 7.4 at 37 degC after 5 to 30 mins by LC-MS/MS analysis in presence of GSH. Particulars: pH 7.4, 1 µM. Format: ADME. In short, it runs like this:
(§1)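 Test compound at 1 µM reacted with 4 mM GSH containing 4 nM GSTP1 in 0.1 M phosphate, pH 7.4, at 37 °C. Products identified by LC–MS traces taken at 60 s and 30 min.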

For data set [6], the target named is T2, Glutathione S-transferase A1 (Homo sapiens, UniProt P08263).
T2 sequence (P08263 whole entry): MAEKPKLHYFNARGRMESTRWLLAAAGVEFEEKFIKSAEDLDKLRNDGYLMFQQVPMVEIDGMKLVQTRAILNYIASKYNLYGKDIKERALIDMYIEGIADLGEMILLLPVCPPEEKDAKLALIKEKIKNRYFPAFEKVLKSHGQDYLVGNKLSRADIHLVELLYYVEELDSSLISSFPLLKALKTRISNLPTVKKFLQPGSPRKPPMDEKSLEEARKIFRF
Kind of data set: Drug metabolism in phosphate buffer assessed as ratio of GSTA1 (unknown origin)-mediated (S)-2-amino-5-((R)-1-(carboxymethylamino)-3-(2-cyano-5-hydroxy-4-nitrophenylthio)-1-oxopropan-2-ylamino)-5-oxopentanoic acid formation from nitric oxide release pathway to GSTA1 (unknown origin)-mediated (Z)-1-(2-cyano-5-hydroxy-4-nitrophenoxy)-3,3-dimethyltriaz-1-ene 2-oxide formation from nitric oxide retained pathway at 1 uM at pH 7.4 at 37 degC after 30 mins by LC-MS/MS analysis in presence of GSH. Format: ADME. Particulars: pH 7.4, 0.5 h. In short, it runs like this: (§2)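 Products analysed by LC–MS. The ratio is the NO-release-pathway product over the NO-retained-pathway phenolic product.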

Data set [7] concerns U-937. Kind of data set: Cytotoxicity against human U937 cells assessed as growth inhibition after 72 hrs by MTT assay. In kind it is functional, cell-based. Particulars: U-937, 72 h. In short, it runs like this: (§3)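 HL-60 and U937 cells from ATCC, grown per supplier protocol, seeded and exposed to increasing concentrations for 72 h. Viability was read with a Promega assay run per the manufacturer's protocol. Six repeats per concentration, three independent experiments. IC50 derived by curve fitting.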
A general note: Formazan colour is commonly taken as a measure of viable cells.

The test system of data set [8] is HL-60. Kind of data set: Induction of apoptosis in human HL60 cells assessed as activation of caspase 7 at >10 uM after 24 hrs by Western blot analysis. In kind it is functional, cell-based.
A short description of data set [9]: Stability of the compound in phosphate buffer assessed as pseudo-first order rate constant at pH 7.4 at 37 degC by HPLC trapping method in presence of GSH. Format: physicochemical.
Data set [10] relates to HL-60. As to the kind of experiment: Cytotoxicity against human HL60 cells assessed as growth inhibition after 72 hrs by MTT assay. Format: functional, cell-based. Particulars: HL-60, 72 h. In short, it runs like this:
as §3

Data set [11] can be described thus: Stability of the compound in phosphate buffer assessed as first-order initial rate constant for hydrolysis at pH 7.4 at 37 degC by HPLC trapping method. In kind it is physicochemical.
The target of data set [12] is T1, Glutathione S-transferase P. Kind of data set: Prodrug conversion in phosphate buffer assessed as GSTP1 (unknown origin)-mediated nitric oxide release at 1 uM at pH 7.4 at 37 degC after 1 to 30 mins by LC/MS-MS analysis. In kind it is ADME. Particulars: pH 7.4, 1 µM. In short, it runs like this:
as §1

Data set [13] addresses T2, Glutathione S-transferase A1. Kind of data set: Drug metabolism in phosphate buffer assessed as ratio of GSTA1 (unknown origin)-mediated (S)-2-amino-5-((R)-1-(carboxymethylamino)-3-(5-hydroxy-2,4-dinitrophenylthio)-1-oxopropan-2-ylamino)-5-oxopentanoic acid formation from nitric oxide release pathway to GSTA1 (unknown origin)-mediated (Z)-1-(5-hydroxy-2,4-dinitrophenoxy)-3,3-dimethyltriaz-1-ene 2-oxide formation from nitric oxide retained pathway at 1 uM at pH 7.4 at 37 degC after 30 mins by LC-MS/MS analysis in presence of GSH. Particulars: pH 7.4, 0.5 h. In kind it is ADME. In short, it runs like this:
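GSTA1 (4 nM)-catalysed reaction of 1 µM compound with 4 mM GSH in 0.1 M phosphate buffer, pH 7.4, 37 °C. Products analysed by LC–MS. Value is the ratio of the NO-release-pathway product to the NO-retained-pathway phenol product.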

Data set [14] is described as follows: Half life of the compound in phosphate buffer at 1 uM at pH 7.4 at 37 degC by HPLC trapping method. Format: ADME. In short, it runs like this:
(§4)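 Hydrolysis of compound at 1 µM final in 0.1 M phosphate buffer, pH 7.4, with 0.1% DMSO, run separately at 25 °C and 37 °C. Decomposition followed by HPLC, with products confirmed by LC–MS/MS. First-order rate constants were derived by initial-rate analysis.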

Data set [15] is described as follows: Half life of the compound in phosphate buffer at 1 uM at pH 7.4 at 25 degC by HPLC trapping method. In kind it is ADME. In short, it runs like this: as §4
A short description of data set [16]: Drug level in phosphate buffer treated with (Z)-1-(2-cyano-5-(4-(methylamino)benzoyloxy)-4-nitrophenoxy)-3,3-dimethyltriaz-1-ene 2-oxide at 1 uM at pH 7.4 at 37 degC after 30 secs by LC-MS analysis in presence of GSH. In kind it is physicochemical. Particulars: pH 7.4, 0.5 min.
Data set [17] is described as follows: Drug level in phosphate buffer treated with (Z)-3,3-dimethyl-1-(5-(4-(methylamino)benzoyloxy)-2,4-dinitrophenoxy)triaz-1-ene 2-oxide at 1 uM at pH 7.4 at 37 degC after 1 to 30 mins by LC/MS-MS analysis. Format: physicochemical. Particulars: pH 7.4, 1 µM.
A short description of data set [18]: Drug level in phosphate buffer treated with (Z)-3,3-dimethyl-1-(5-(4-(methylamino)benzoyloxy)-2,4-dinitrophenoxy)triaz-1-ene 2-oxide at 1 uM at pH 7.4 at 25 degC by HPLC trapping method. Particulars: pH 7.4, 1 µM. Format: physicochemical.
For data set [19], the target named is T2, Glutathione S-transferase A1. Kind of data set: Drug level in phosphate buffer assessed as GSTA1 (unknown origin)-mediated compound formation from nitric oxide release pathway treated with (Z)-1-(2-cyano-5-(4-(methylamino)benzoyloxy)-4-nitrophenoxy)-3,3-dimethyltriaz-1-ene 2-oxide at 1 uM at pH 7.4 at 37 degC after 30 mins by LC-MS/MS analysis in presence of GSH. In kind it is ADME. Particulars: pH 7.4, 0.5 h. The essentials:
as §2

The target of data set [20] is T1, Glutathione S-transferase P. Kind of data set: Drug level in phosphate buffer assessed as GSTP1 (unknown origin)-mediated compound formation treated with (Z)-1-(2-cyano-5-(4-(methylamino)benzoyloxy)-4-nitrophenoxy)-3,3-dimethyltriaz-1-ene 2-oxide at 1 uM at pH 7.4 at 37 degC after 5 to 30 mins by LC-MS/MS analysis in presence of GSH. In kind it is ADME. Particulars: pH 7.4, 1 µM. The essentials: as §1

Data set [21] is described as follows: Drug level in phosphate buffer treated with (Z)-1-(4-cyano-5-(4-(methylamino)benzoyloxy)-2-nitrophenoxy)-3,3-dimethyltriaz-1-ene 2-oxide at 1 uM at pH 7.4 at 37 degC after 30 secs by LC-MS analysis in presence of GSH. Format: physicochemical. Particulars: pH 7.4, 0.5 min.
The nature of data set [22]: Drug level in phosphate buffer treated with (Z)-1-(4-cyano-5-(4-(methylamino)benzoyloxy)-2-nitrophenoxy)-3,3-dimethyltriaz-1-ene 2-oxide at 1 uM at pH 7.4 at 37 degC measured for 30 mins by LC-MS/MS analysis in presence of GSH. Particulars: pH 7.4, 0.5 h. Format: physicochemical.
The nature of data set [23]: Drug level in phosphate buffer treated with (Z)-3,3-dimethyl-1-(5-(4-(methylamino)benzoyloxy)-2,4-dinitrophenoxy)triaz-1-ene 2-oxide at 1 uM at pH 7.4 at 37 degC by HPLC trapping method in presence of GSH. Format: physicochemical. Particulars: pH 7.4, 1 µM.

Activity calls are given as the source filed them. No cut-off for these calls is given here.

From ChEMBL document CHEMBL3593239, “PABA/NO lead optimization: Improved targeting of cytotoxicity to glutathione S-transferase P1-overexpressing cancer cells” (Bioorg Med Chem, 2015) come the findings set out here.

T1 sequence (P09211 whole entry): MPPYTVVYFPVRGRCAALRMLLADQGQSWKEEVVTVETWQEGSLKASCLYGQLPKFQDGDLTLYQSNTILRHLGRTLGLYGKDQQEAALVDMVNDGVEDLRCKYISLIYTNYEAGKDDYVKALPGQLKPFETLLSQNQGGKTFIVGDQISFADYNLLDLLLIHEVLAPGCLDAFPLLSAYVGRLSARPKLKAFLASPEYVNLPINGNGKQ

Regarding `CNc1ccc(C(=O)Oc2cc(O/N=[N+](\[O-])N(C)C)c(C#N)cc2[N+](=O)[O-])cc1`, the result in data set [1], in [2], in data set [3] and in [8] was Active. Further, the results for the K in data set [4], in data set [9] and in [11] were 3.3 ×10⁻⁵ /s, 2.1 ×10⁻³ /s and 2.1 ×10⁻⁴ /s, respectively. The Drug metabolism result in data set [5] and in [12] was “metabolite_detected” each time. Further, the Ratio in [6] came out at 1. Moreover, the IC50 (as a rule, the point on the concentration scale where inhibition reaches its midpoint) turned out to be 15 µM in data set [7] and 20 µM in [10].
As to `CNc1ccc(C(=O)Oc2cc(O/N=[N+](\[O-])N(C)C)c([N+](=O)[O-])cc2[N+](=O)[O-])cc1`, in data set [13], the Ratio was determined as 3. Further, the K in [4] came out at 9.6 ×10⁻⁵ /s; in [9], 11.8 ×10⁻³ /s; in data set [11] it was 5.7 ×10⁻⁴ /s. Also, the half-life (usually how long it takes for the measured level to halve) at 1 µM in data set [14] is 0.333 h; in data set [15], 2 h. For the same compound, the Drug metabolism result in [12] is recorded as “metabolite_detected”.
Regarding `CNc1ccc(C(=O)O)cc1`, the Drug metabolism entry in data set [16], in [17] and in data set [18] was “metabolite_detected” in each case.
Turning to `N#Cc1cc([N+](=O)[O-])c(O)cc1SC[C@H](NC(=O)CC[C@H](N)C(=O)O)C(=O)NCC(=O)O`, in [19], the Drug metabolism entry is reported as “metabolite_detected”.
With `CN(C)/[N+]([O-])=N/Oc1cc(SC[C@H](NC(=O)CC[C@H](N)C(=O)O)C(=O)NCC(=O)O)c([N+](=O)[O-])cc1C#N`, the Drug metabolism entry in data set [16] and in data set [20] was “metabolite_detected” throughout.
As to `CNc1ccc(C(=O)SC[C@H](NC(=O)CC[C@H](N)C(=O)O)C(=O)NCC(=O)O)cc1`, the Drug metabolism result in data set [16], in [21], in data set [17] and in data set [22] was “metabolite_detected” each time.
Consider `CN(C)/[N+]([O-])=N/Oc1cc(SC[C@H](NC(=O)CC[C@H](N)C(=O)O)C(=O)NCC(=O)O)c([N+](=O)[O-])cc1[N+](=O)[O-]`, for which, in data set [23], the Drug metabolism entry is “metabolite_detected”.
